In article PMC10671706 (Journal of medicinal chemistry, 2022):
Bridge positions count the residues as written; N and C are the ends. Square brackets hold non-standard residues; d marks the D form. Ends that are not written are not given here. Peptide text beside a SMILES is read from it.

What was measured:
trypsin = conditions: cited from earlier work
[1] = target: human PD-1/PD-L1 interaction (Homo sapiens, UniProt Q9NZQ7); experiment: Protein-based PD-1/PD-L1 blocking assay; assay type: binding; conditions: human PD-L1/PD-1 protein interaction
CT26 tumor = experiment: Anti-tumor activity and survival study in CT26 syngeneic Balb/c mouse model; assay type: in vivo
How it was run: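 CT26 cells (~1×10^6) implanted s.c. in the right flank of male and female Balb/c mice. At 200-250 mm3, mice were split into five groups of 4 female + 4 male. Test compound or anti-mouse PD-L1 antibody 0.5 mg/kg i.p. daily, day 10–18; saline i.p. control. Caliper volume = 1/2 × length × width2. RTV = day 18/day 10 volume; TGI on day 18; survival curves.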

PD-1/PD-L1 complex = conditions: cited from earlier work

human PD-1/PD-L1 interaction, sequence (Q9NZQ7 19-238 limits assumed): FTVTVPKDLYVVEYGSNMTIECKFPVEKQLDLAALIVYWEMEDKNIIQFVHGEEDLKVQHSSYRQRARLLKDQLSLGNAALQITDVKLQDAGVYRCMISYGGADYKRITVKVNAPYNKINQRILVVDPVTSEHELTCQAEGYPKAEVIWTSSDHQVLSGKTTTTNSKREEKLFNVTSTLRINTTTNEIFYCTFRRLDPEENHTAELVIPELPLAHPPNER

Q: With IDR-1018 as the compound, how does the “time to degradation in trypsin” value (trypsin) read?
A: The value was “less than 30 min”.

Q: With `CC(=O)N[C@H]1CSSC[C@@H](C(=O)N[C@@H](Cc2c[nH]c3ccccc23)C(=O)N[C@@H](CC(N)=O)C(=O)N[C@@H](CC(C)C)C(=O)N[C@@H](CC(N)=O)C(=O)N[C@H](C(N)=O)[C@@H](C)O)NC(=O)[C@H](Cc2ccc(O)cc2)NC(=O)[C@H](Cc2ccc(O)cc2)NC(=O)[C@H](CO)NC(=O)[C@H](CCCNC(=N)N)NC(=O)[C@H](Cc2c[nH]cn2)NC1=O` [C12] (Ac-CHRSYYCWNLNT-NH2; disulfide 1-7; N-terminus and C-terminus assumed) as the compound, how does the “increase in the blocking efficiency (normalized against the parent peptide CLP-2)” value ([1]; peptide at 5 μM) read?
A: Its value is ~2 fold.

Q: What about the “survival of the mice compared with the saline group” value (CT26 tumor; 0.5 mg/kg intraperitoneally daily) of the same compound?
A: Its value is “significant improvement in survival”.

Q: And the “anti-tumor activity (tumor growth) compared with the saline group” value (CT26 tumor; 0.5 mg/kg intraperitoneally daily from day 10 to day 18, CT26 Balb/c mice)?
A: Its value is “significant anti-tumor activity”.

Q: For “d(CNLNWTYYSRHC) ([dC][dN][dL][dN][dW][dT][dY][dY][dS][dR][dH][dC]; cysteine pairing not given here; also: retro-inverso) [retro-inverso sequence of the C7 peptide]”, which “blocking efficiency / blocking activity (in words)” value ([1]; screening at 5 μM normalized against CLP-2) is on record?
A: Its value is “loss of the blocking efficiency”.

Q: For `C[C@@H](O)[C@H](NC(=O)N[C@@H](CC(N)=O)c1nc([C@@H](N)CO)no1)C(=O)O` [CA-170], which “blocking of the formation of the PD-1/PD-L1 complex” value (PD-1/PD-L1 complex) is on record?
A: The value was “could not block the formation of the PD-1/PD-L1 complex”.
